Published values from different studies.
Protocols differ between the studies behind these lines.
Cell line: HepG2
Observed: cell growth or viability

SMILES	assay	conditions	CC50 [µM]
O=C1C(O)=C([C@H]2CC[C@H](c3ccc(Cl)cc3)CC2)C(=O)c2ccccc21	ATP luminescence	72 h	9.67
Clc1ccc(Nc2ncnc3ccc(-c4cccc(N5CCOCC5)c4)cc23)cc1Cl	MTT	48 h	> 40
N=C(CC(O)c1nc2ccccc2c2ccc(Br)cc12)Nc1ccc(F)cc1 (centres unmarked)	neutral red	24 h	> 25
CCCCN(c1ccc(C)cc1)c1ccc(NC(=O)CN(C)c2ccccc2N2CCCC2=O)cc1	ATP luminescence	48 h	> 40
Cc1ccc(Nc2ncnc3ccc(-c4cccc(N5CCOCC5)c4)cc23)cc1	MTT	48 h	19
CC(C)N(c1ccc(Cl)c(F)c1)c1ccc(NC(=O)CN(C)c2ccccc2N2CCCC2=O)c(F)c1	ATP luminescence	48 h	> 40
FC(F)(F)c1cc(Nc2ncnc3ccc(-c4cccc(N5CCOCC5)c4)cc23)ccc1Cl	MTT	48 h	29
C[n+]1cc2c3c(ccc2c2ccc4cc5c(cc4c21)OCO5)OCO3	ATP luminescence	72 h	9.44
Cc1ccc(Oc2ccc(NC(=O)CNc3ccccc3N3CCCCC3=O)cc2)cc1	ATP luminescence	48 h	15
CN1CCN(c2cccc(-c3ccc4ncnc(Nc5ccc(Cl)c(Cl)c5)c4c3)c2)CC1	MTT	48 h	14
O=C(Nc1ccncc1)c1cc([N+](=O)[O-])ccc1Cl	ATP luminescence	72 h	18.1
N=C(CC(O)c1nc2ccccc2c2ccc(Cl)cc12)Nc1ccc(F)cc1 (centres unmarked)	neutral red	24 h	> 25
Clc1ccc(Nc2ncnc3ccc(-c4cccc(N5CCOCC5)c4)cc23)cc1	MTT	48 h	18
O=C(CNc1ccccc1N1CCCC1=O)Nc1ccc(Oc2cccc(Cl)c2)cc1	ATP luminescence	48 h	> 40
N=C(CC(O)c1ccnc2c1ccc1ccccc12)Nc1ccc(F)cc1 (centres unmarked)	neutral red	–	33.3
CC(=O)OC[C@H]1O[C@@H]([S-])[C@H](OC(C)=O)[C@@H](OC(C)=O)[C@@H]1OC(C)=O.CCP(CC)CC.[Au+]	ATP luminescence	72 h	9.81
Cc1ccc(N(C)c2ccc(NC(=O)CN(C)c3cccnc3N3CCCC3=O)cc2)cc1	ATP luminescence	48 h	> 40
